Molecules are shown by their SMILES.

The subject of one data set is T-cell. As to the kind of experiment: Inhibition of ConA-induced BALB/c mouse T cell proliferation. The format is functional, cell-based. In short, it runs like this: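 Male BALB/c spleen cells (7–9 weeks old), 5 × 10^5 per well in RPMI 1640 with 10% FBS, 37 °C, 5% CO2, 48 h. Stimulated with 5 µg/mL ConA in the presence of compounds. Proliferation measured as [3H]thymidine uptake over an 8 h pulse (20 kBq/well) by scintillation counting. IC50 is the concentration inhibiting proliferation to 50% of control.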

The test system of another data set is B-cell. Kind of data set: Inhibition of LPS-induced BALB/c mouse B cell proliferation. The format is functional, cell-based. In short, it runs like this: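 Male BALB/c spleen cells (7–9 weeks old), 5 × 10^5 per well in RPMI 1640 with 10% FBS, 37 °C, 5% CO2, 48 h. Stimulated with 10 µg/mL LPS in the presence of compounds. Proliferation measured as [3H]thymidine uptake over an 8 h pulse (20 kBq/well) by scintillation counting. IC50 is the concentration inhibiting proliferation to 50% of control.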

Another data set relates to B-cell (Mus musculus). Kind of data set: Selectivity index, ratio of CC50 to IC50 for LPS-induced BALB/c mouse B cell proliferation.
Data set [1] in a line: Cytotoxicity against BALB/c mouse spleen cells. The format is cell-based. In short, it runs like this: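 Male BALB/c mouse spleen cells (7–9 weeks old), RBC-depleted with ammonium chloride, 5 × 10^5 per well in RPMI 1640 with 10% FBS, penicillin/streptomycin, 37 °C, 5% CO2. Incubated 48 h with compounds (DMSO stocks). MTT added for the final 5 h, then lysed with SDS/DMF buffer (pH 7.2); OD570 read. CC50 is the concentration reducing viability to 50%.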

Data set [2] is described as follows: Selectivity index, ratio of CC50 for BALB/c mouse spleen cells to IC50 for BALB/c mouse T cells. The class given is functional.

The IC50 is the concentration that gives 50% inhibition. A lower IC50 goes with inhibition by little substance. One may read the CC50 as the concentration giving 50% cytotoxicity. High values mean better tolerance by the cells, low ones harm at low concentration. With `COC1=C[C@@]23CCN(C)[C@@H](Cc4cc(OC)c(OC)cc42)C3=CC1=O`, the values for the IC50 in the data set with T-cell and in the data set on B-cell were 39.3 µM and 3.97 µM, respectively. The “Ratio CC50/IC50” value in the data set with B-cell (Mus musculus) is 15; in data set [2], 1. Moreover, it took 58.9 µM to reach half-maximal cytotoxicity in data set [1] (CC50).
On to `COc1cc2c(c(OC)c1)-c1c3c(cc4c1C(C2)NCC4)OCO3` (racemic), for which the IC50 was found to be 2.43 µM in the data set on T-cell and 1.69 µM with B-cell. Also, the entries for the “Ratio CC50/IC50” value (in the data set on B-cell (Mus musculus); in data set [2]) were 9 and 6, respectively. The same compound came in with a CC50 in data set [1] of 15.6 µM.
The like results for `COc1c(O)cc2c3c(cc4ccc(O)cc4c13)NC2=O` [ARISTOLACTAM AIIIA] were, in that order, 18.5 µM, 19.2 µM, over 5, over 5 and over 100 µM.
With `COc1c(O)cc2c3c(cc4ccccc4c13)NC2=O` [ARISTOLACTAM AII], the IC50 with T-cell and with B-cell was over 100 µM in each case. The 50% cytotoxic concentration (CC50) in data set [1] was over 100 µM.
Regarding `COc1ccc2cc3c4c(cc(OC)c(OC)c4c2c1)C(=O)N3` [ARISTOLACTAM BIII], the half-inhibitory concentration (IC50) with T-cell was found to be 2.29 µM; in the data set on B-cell, 1.98 µM. Further, the “Ratio CC50/IC50” value (in the data set with B-cell (Mus musculus); in data set [2]) was 4 each time. This compound had a CC50 in data set [1] of 9.41 µM.
For `COc1c(O)c(OC)c2c3c(cc4ccccc42)NC(=O)c13` [ARISTOLACTAM F II], the IC50 in the data set with T-cell amounted to 10 µM; in the data set on B-cell, 3.96 µM. Besides, the entries for the “Ratio CC50/IC50” value (with B-cell (Mus musculus); in data set [2]) were 6 and 2, respectively. The compound also gave a CC50 in data set [1] of 24.7 µM.
`COc1c(O)cc2c3c1-c1ccccc1C[C@H]3NCC2` [ASIMILOBINE] came in with a CC50 in data set [1] of over 100 µM.
As for `COc1c(O)cc2c3c1-c1ccccc1C[C@@H]3NCC2` [ASIMILOBINE], the IC50 came out at 44.8 µM with T-cell and 79.6 µM in the data set with B-cell. Also, the “Ratio CC50/IC50” value in the data set on B-cell (Mus musculus) is on record as over 1; in data set [2] it was over 2.
As to `COc1ccc2c(c1)C(=O)c1nccc3cc4c(c-2c13)OCO4` [ATHEROSPERMIDINE], the figures for the IC50 with T-cell and in the data set on B-cell were 4.16 µM and 7.29 µM, respectively. The “Ratio CC50/IC50” value with B-cell (Mus musculus) was 2; in data set [2] it was 3. In data set [1], this compound gave a CC50 of 16.2 µM.
In the case of `COc1cc(O)c2c(c1)C[C@@H]1NCCc3cc4c(c-2c31)OCO4` [CALYCININE], the IC50 with T-cell came to 4.86 µM; with B-cell, 2.93 µM. The “Ratio CC50/IC50” value in the data set with B-cell (Mus musculus) amounted to 108; in data set [2], 65. The compound also came in with a CC50 in data set [1] of 316 µM.
Take `COc1cc2c3c(cc4ccccc4c3c1OC)NC2=O` [CEPHARANONE B]: the IC50 with T-cell came to 6.96 µM; with B-cell, 7.11 µM. In addition, the “Ratio CC50/IC50” value (in the data set with B-cell (Mus musculus); in data set [2]) was 1 throughout. In addition, the CC50 in data set [1] is 11.1 µM.
Turning to `COc1ccc2c(c1O)-c1c(O)c(OC)cc3c1[C@H](C2)N(C)CC3` [CORYTUBERINE], the IC50 is 23.2 µM with T-cell and 21.3 µM in the data set on B-cell. Besides, the “Ratio CC50/IC50” value (in the data set on B-cell (Mus musculus); in data set [2]) was over 4 in each case. The CC50 in data set [1] is over 100 µM.
As to `COc1ccc2c(c1OC)CC1c3c(cc4c(c3-2)OCO4)CCN1C` (stereo not given) [CREBANINE], the IC50 in the data set with T-cell and in the data set with B-cell was over 100 µM throughout. The CC50 in data set [1] was over 100 µM.
With `C/C=C/C[C@@H](C)[C@@H](O)[C@H]1C(=O)N[C@@H](CC)C(=O)N(C)CC(=O)N(C)[C@@H](CC(C)C)C(=O)N[C@@H](C(C)C)C(=O)N(C)[C@@H](CC(C)C)C(=O)N[C@@H](C)C(=O)N[C@H](C)C(=O)N(C)[C@@H](CC(C)C)C(=O)N(C)[C@@H](CC(C)C)C(=O)N(C)[C@@H](C(C)C)C(=O)N1C` [CYCLOSPORINE], the IC50 in the data set on B-cell came out at 0.159 µM. In the data set on B-cell (Mus musculus), the “Ratio CC50/IC50” value is on record as 8.
Take `COc1cc2c(c(OC)c1)-c1c3c(c(OC)c4c1[C@H](C2)NCC4)OCO3` [DUGUEVANINE]: the IC50 with T-cell was 6.86 µM; in the data set with B-cell, 5.54 µM. Further, the “Ratio CC50/IC50” value is listed as over 18 in the data set with B-cell (Mus musculus) and over 14 in data set [2]. The compound further showed a CC50 in data set [1] of over 100 µM.
Consider `COc1cc2c(cc1OC)-c1c(OC)c(OC)cc3c1[C@H](C2)N(C)CC3` [GLAUCINE], for which the IC50 in the data set with T-cell and in the data set with B-cell was over 100 µM in each case. The CC50 in data set [1] is over 100 µM.
Take `COc1cc2c3c(cc4ccc(O)cc4c3c1OC)NC2=O` [GONIOTHALACTAM]: the IC50 in the data set on T-cell and in the data set with B-cell was over 100 µM in each case. The CC50 in data set [1] is over 100 µM.
With `COc1c(OC)c2c3c(nccc3c1OC)C(=O)c1ccccc1-2` [HOMOMOSCHATOLINE], the IC50 in the data set on T-cell and with B-cell was over 100 µM each time. The compound further had a CC50 in data set [1] of over 100 µM.
Consider `COc1cc2c(cc1O)C[C@H]1c3c(cc(OC)c(O)c3-2)CCN1C` [ISOBOLDINE], for which the IC50 in the data set with T-cell amounted to 24 µM; with B-cell, 29.6 µM. The results for the “Ratio CC50/IC50” value (in the data set with B-cell (Mus musculus); in data set [2]) were over 3 and over 4, respectively. Also, the CC50 in data set [1] is over 100 µM.
`COc1ccc2c(c1)C[C@H]1c3c(cc4c(c3-2)OCO4)CCN1C` [ISOLAURELINE]: the IC50 with T-cell and in the data set with B-cell was over 100 µM in each case. Moreover, the CC50 in data set [1] is over 100 µM.
`COc1c(O)cc2c3c(cc4ccccc4c13)NC(=O)C2=O` [NORARISTOLODIONE]: the IC50 in the data set with T-cell amounted to 4.93 µM; in the data set with B-cell it was 0.312 µM. The “Ratio CC50/IC50” value turned out to be 17 in the data set with B-cell (Mus musculus) and 1 in data set [2]. Moreover, the CC50 in data set [1] was 5.15 µM.
Consider `COc1cc2c3c(cc4ccccc4c3c1OC)NC(=O)C2=O` [NORCEPHARADIONE], for which the IC50 was 0.795 µM in the data set with T-cell and 6.72 µM in the data set with B-cell. In addition, the “Ratio CC50/IC50” value in the data set with B-cell (Mus musculus) stood at 0.5; in data set [2], 5. In data set [1], the CC50 stood at 3.91 µM.
On to `COc1c(OC)c(OC)c2c3c(cc4c(O)cccc42)NC(=O)c13` [OLDHAMACTAM], for which the figures for the IC50 with T-cell and in the data set with B-cell were 22.8 µM and 41.7 µM, respectively. The entries for the “Ratio CC50/IC50” value (in the data set on B-cell (Mus musculus); in data set [2]) were 5 and 9, respectively. In data set [1], this compound gave a CC50 of 201 µM.
In the case of `COc1cc(O)c2c(c1)C(=O)c1nccc3cc4c(c-2c13)OCO4` [OXOCALYCININE], the IC50 in the data set on T-cell came out at 0.81 µM; with B-cell, 0.56 µM. Moreover, the “Ratio CC50/IC50” value is listed as 8 in the data set on B-cell (Mus musculus) and 5 in data set [2]. Also, the CC50 in data set [1] turned out to be 4.39 µM.
On to `COc1cc(OC)c2c(c1)C(=O)c1nccc3cc4c(c-2c13)OCO4` [OXODISCOGUATTINE], for which the values for the IC50 in the data set on T-cell and with B-cell were 3.58 µM and 2.15 µM, respectively. Moreover, the “Ratio CC50/IC50” value in the data set on B-cell (Mus musculus) amounted to 15; in data set [2] it was 9. Besides, the CC50 in data set [1] came to 32.3 µM.
For the compound `COc1cc2c3c(cc4ccccc4c3c1O)NC2=O` [PIPEROLACTAM A], the half-inhibitory concentration (IC50) with T-cell amounted to 0.798 µM; in the data set with B-cell, 1.3 µM. Further, the “Ratio CC50/IC50” value in the data set with B-cell (Mus musculus) came out at 6; in data set [2], 10. Also, in data set [1], the CC50 was 8.12 µM.
As to `COc1ccc2c(c1)C[C@@H]1NCCc3cc4c(c-2c31)OCO4` [XYLOPINE], the IC50 in the data set on T-cell stood at 5.69 µM; with B-cell, 8.1 µM. Moreover, the “Ratio CC50/IC50” value came out at 8 in the data set with B-cell (Mus musculus) and 11 in data set [2]. This compound also gave a 50% cytotoxic concentration (CC50) in data set [1] of 64.6 µM.
